Test results as given in article PMC3390648 (The Journal of Biological Chemistry, 2012).
Ends that are not written are not given here.

Tests used:
yeast primase [1] = assay: GST pulldown with yeast primase; assay type: binding; settings: mutation to alanine of Phe1463
Method in brief: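 GST-Pol1 1453–1468, wild type or single alanine mutants, was expressed in E. coli BL21(DE3). An excess was bound to glutathione-Sepharose and washed in 25 mM HEPES pH 7.0, 250 mM KCl, 1% BSA, 0.1% NP-40, 1 mM TCEP. Beads were incubated with 20 μM yeast primase (Pri1(1–409)/Pri2(49–513)) for 2 h at 4 °C, then washed, ending with a BSA-free wash. Bound protein was read by SDS-PAGE with Coomassie staining.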

human primase = target: T1, human primase (Homo sapiens, UniProt P49642+P49643); assay: Fluorescence polarization; assay type: binding; settings: 25 °C, 25 mM HEPES, pH 7.2, 250 mM KCl, 1 mM TCEP, 30 nM fluorescein-labeled peptide, mean of three independent experiments
T1 sequence (P49643 1-462): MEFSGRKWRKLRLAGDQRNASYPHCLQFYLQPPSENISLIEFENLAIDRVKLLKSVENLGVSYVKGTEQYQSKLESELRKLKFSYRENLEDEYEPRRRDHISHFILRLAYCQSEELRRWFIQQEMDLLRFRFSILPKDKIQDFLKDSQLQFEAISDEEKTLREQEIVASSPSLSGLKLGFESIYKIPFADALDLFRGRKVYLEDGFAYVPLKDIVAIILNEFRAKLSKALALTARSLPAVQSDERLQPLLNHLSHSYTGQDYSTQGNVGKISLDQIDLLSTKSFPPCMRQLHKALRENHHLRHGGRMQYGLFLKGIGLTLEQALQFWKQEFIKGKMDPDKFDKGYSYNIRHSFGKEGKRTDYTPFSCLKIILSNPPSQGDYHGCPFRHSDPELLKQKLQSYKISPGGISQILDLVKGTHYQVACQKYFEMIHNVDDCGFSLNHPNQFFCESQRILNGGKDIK
T1 sequence (P49642 1-420 K72A/M73A partner): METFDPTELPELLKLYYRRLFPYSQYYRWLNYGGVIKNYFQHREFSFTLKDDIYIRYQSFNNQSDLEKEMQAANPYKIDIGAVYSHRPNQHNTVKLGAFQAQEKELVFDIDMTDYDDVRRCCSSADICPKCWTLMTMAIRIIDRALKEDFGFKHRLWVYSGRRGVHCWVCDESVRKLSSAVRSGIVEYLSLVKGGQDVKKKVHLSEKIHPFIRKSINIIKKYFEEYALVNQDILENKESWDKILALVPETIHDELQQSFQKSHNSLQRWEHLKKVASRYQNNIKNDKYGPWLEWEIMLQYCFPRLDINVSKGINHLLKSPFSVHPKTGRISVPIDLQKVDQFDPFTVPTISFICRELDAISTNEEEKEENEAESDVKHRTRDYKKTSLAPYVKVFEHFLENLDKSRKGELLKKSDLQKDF
Method in brief: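 Peptide was human pol α 1445–1462 (wild type or point mutant), synthesized with an N-terminal fluorescein. Human primase was His-Prim1(1–420; K72A/M73A) with Prim2(1–462), made in E. coli and purified by Co-NTA, heparin, TEV cleavage and gel filtration. Serial protein dilutions were read at λex 485/λem 520 nm, 200 flashes per well. Gain was set against fluorescein (35 mP). Curves were fitted by Monte Carlo fitting.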

yeast primase [2] = assay: Binding of pol1 C-terminal peptide to yeast primase; settings: qualitative statement of abstract; method not given
Pri1-Pri2 primase = assay: Analytical gel filtration, assembly with primase; assay type: binding, yeast; settings: Superdex 200 10/300 GL, 14 μM complex, 25 mM HEPES, pH 7.2, 250 mM KCl, 5% glycerol, 0.5 mM TCEP; equimolar, 4 °C, 30 min
Method in brief: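 Yeast primase Pri1(1–409)/His-Pri2(49–513) or the ΔCTD form Pri2(49–335), and Pol1 CTD(1263–1468)/His-Pol12(246–705), were expressed in E. coli Rosetta2(DE3). They were purified by Co-NTA, heparin, TEV tag cleavage and gel filtration. Equimolar partners were mixed for 30 min at 4 °C, and 100 μl was injected at 0.5 ml/min. Fractions were read by SDS-PAGE with Coomassie staining.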

Pol12 = assay: Immunoprecipitation and immunoblotting, Pol12; assay type: cell-based, Saccharomyces cerevisiae; settings: diploid yeast, anti-HA beads, native cell extracts, immunoblotting

## F1463A (GRRYVDMTSIADFMLN; also: GST fusion, N-terminal)
Yeast primase [1]
  interaction with primase (abstract summary, in vitro): abrogates the interaction with the primase

## F1455A (GYSEVNLSKLAAGCAVKS; also: fluorescein label, position not given here)
Human primase
  level of binding: did not display a measurable level of binding

## GRRYVDMTSIFDFMLN [pol1 peptide]
Yeast primase [2]
  binding to primase: binds primase with high affinity

B1: CTD-Pol12: yeast Pol1 (1263–1468) with His-tagged Pol12 (246–705) (protein)
chain 1: NLQPLETTITDVERFKDTVTLELSCPSCDKRFPFGGIVSSNYYRVSYNGLQCKHCEQLFTPLQLTSQIEHSIRAHISLYYAGWLQCDDSTCGIVTRQVSVFGKRCLNDGCTGVMRYKYSDKQLYNQLLYFDSLFDCEKNKKQELKPIYLPDDLDYPKEQLTESSIKALTEQNRELMETGRSVVQKYLNDCGRRYVDMTSIFDFMLN
chain 2: KFRTMRQNLQEASDVLDDQIESFTKIIQNHYKLSPNDFADPTIQSQSEIYAVGRIVPDSPTYDKFLNPESLSLETSRMGGVGRRVRLDLSQVNELSFFLGQIVAFKGKNANGDYFTVNSILPLPYPNSPVSTSQELQEFQANLEGSSLKVIVTCGPYFANDNFSLELLQEFIDSINNEVKPHVLIMFGPFIDITHPLIASGKLPNFPQFKTQPKTLDELFLKLFTPILKTISPHIQTVLIPSTKDAISNHAAYPQASLIRKALQLPKRNFKCMANPSSFQINEIYFGCSNVDTFKDLKEVIKGGTTSSRYRLDRVSEHILQQRRYYPIFPGSIRTRIKPKDVSTKKETNDMESKEEKVYEHISGADLDVSYLGLTEFVGGFSPDIMIIPSELQHFARVVQNVVVINPGRFIRATGNRGSYAQITVQCPDLEDGKLTLVEGEEPVYLHNVWKRARVDLIAS
modifications: left off: His tag, end not stated, cleaved
Pri1-Pri2 primase
  complex formation with primase: eluted as a single peak

B2: Pol1: wild-type catalytic subunit of yeast pol α (protein)
chain: MSSKSEKLEKLRKLQAARNGTSIDDYEGDESDGDRIYDEIDEKEYRARKRQELLHDDFVVDDDGVGYVDRGVEEDWREVDNSSSDEDTGNLASKDSKRKKNIKREKDHQITDMLRTQHSKSTLLAHAKKSQKKSIPIDNFDDILGEFESGEVEKPNILLPSKLRENLNSSPTSEFKSSIKRVNGNDESSHDAGISKKVKIDPDSSTDKYLEIESSPLKLQSRKLRYANDVQDLLDDVENSPVVATKRQNVLQDTLLANPPSAQSLADEEDDEDSDEDIILKRRTMRSVTTTRRVNIDSRSNPSTSPFVTAPGTPIGIKGLTPSKSLQSNTDVATLAVNVKKEDVVDPETDTFQMFWLDYCEVNNTLILFGKVKLKDDNCVSAMVQINGLCRELFFLPREGKTPTDIHEEIIPLLMDKYGLDNIRAKPQKMKYSFELPDIPSESDYLKVLLPYQTPKSSRDTIPSDLSSDTFYHVFGGNSNIFESFVIQNRIMGPCWLDIKGADFNSIRNASHCAVEVSVDKPQNITPTTTKTMPNLRCLSLSIQTLMNPKENKQEIVSITLSAYRNISLDSPIPENIKPDDLCTLVRPPQSTSFPLGLAALAKQKLPGRVRLFNNEKAMLSCFCAMLKVEDPDVIIGHRLQNVYLDVLAHRMHDLNIPTFSSIGRRLRRTWPEKFGRGNSNMNHFFISDICSGRLICDIANEMGQSLTPKCQSWDLSEMYQVTCEKEHKPLDIDYQNPQYQNDVNSMTMALQENITNCMISAEVSYRIQLLTLTKQLTNLAGNAWAQTLGGTRAGRNEYILLHEFSRNGFIVPDKEGNRSRAQKQRQNEENADAPVNSKKAKYQGGLVFEPEKGLHKNYVLVMDFNSLYPSIIQEFNICFTTVDRNKEDIDELPSVPPSEVDQGVLPRLLANLVDRRREVKKVMKTETDPHKRVQCDIRQQALKLTANSMYGCLGYVNSRFYAKPLAMLVTNKGREILMNTRQLAESMNLLVVYGDTDSVMIDTGCDNYADAIKIGLGFKRLVNERYRLLEIDIDNVFKKLLLHAKKKYAALTVNLDKNGNGTTVLEVKGLDMKRREFCPLSRDVSIHVLNTILSDKDPEEALQEVYDYLEDIRIKVETNNIRIDKYKINMKLSKDPKAYPGGKNMPAVQVALRMRKAGRVVKAGSVITFVITKQDEIDNAADTPALSVAERAHALNEVMIKSNNLIPDPQYYLEKQIFAPVERLLERIDSFNVVRLSEALGLDSKKYFRREGGNNNGEDINNLQPLETTITDVERFKDTVTLELSCPSCDKRFPFGGIVSSNYYRVSYNGLQCKHCEQLFTPLQLTSQIEHSIRAHISLYYAGWLQCDDSTCGIVTRQVSVFGKRCLNDGCTGVMRYKYSDKQLYNQLLYFDSLFDCEKNKKQELKPIYLPDDLDYPKEQLTESSIKALTEQNRELMETGRSVVQKYLNDCGRRYVDMTSIFDFMLN
modifications: left off: 6HA, end not stated, kept
Pol12
  association with Pol12: all associated equally well with Pol12
